Experimental data taken from ChEMBL document CHEMBL4513216, “Probing the Open Global Health Chemical Diversity Library for Multistage-Active Starting Points for Next-Generation Antimalarials” (ACS Infect Dis, 2020).

Assay: Toxicity liver stage against HepG2, at 10uM
Format: cell-based
Parameters: test concentration 10 uM, cell line HepG2-A16-CD81EGFP
Settings: human, HepG2-A16-CD81EGFP cells; read-out: INHIBITION
Summary of the method: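 Uninfected HepG2-A16-CD81EGFP cells, 3 × 10^3 per well, 1536-well, plated on prespotted compound at 10 μM final, parasite-free screening media added to match infected plates; puromycin 10 μM positive, DMSO 0.5% negative; run in parallel with 48 h PbLuc assay at 37 °C, 5% CO2; viability by CellTiter-Glo luminescence, normalized to controls.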

In order of falling cytotoxicity at 10 µM:
1. CCOc1ccc(CN(C)C(=O)COc2ccc(C)nc2)cc1  22.7%
2. COCCCN1CC2(CCCCN2C(C)=O)CC1=O (stereo not drawn)  16.3%
3. CCc1nc(CN(C)C2CCN(Cc3nc(C4CC4)no3)C2)no1 (stereo not drawn)  14.9%
4. COCCCNC(=O)C(C)n1cc(Br)cn1 (stereo not drawn)  12.2%
5. CC1CCC(NC(=O)c2nn(C)cc2I)CC1 (stereo not drawn)  11.8%
6. Cc1nc(CN2CCN(CCCc3ccccc3)CC2)no1  11.7%
7. CCNC(=O)CN1CCN(c2ccnc3c(F)ccc(F)c23)CC1  11.7%
8. COCCN(Cc1ccoc1)C(=O)c1ccccc1Cl  9.12%
9. CS(=O)(=O)c1ccc(NCc2ccc(F)cc2)cn1  8.08%
10. CNc1nc2cn(CCc3ccccc3)c(=O)c-2c[nH]1  7.77%
11. CN(C1CCCCC1)S(=O)(=O)NC1CCN(c2ncccn2)CC1  6.99%
12. CN(C)CCn1c(=O)oc2ccc(NC(=O)c3cc(Cl)c[nH]3)cc21  6.79%
13. CCCN(Cc1cnn(C)c1)S(=O)(=O)c1ccc(F)c(C#N)c1  6.69%
14. CSCC[C@H](NC(=O)Cn1ccc2ccc(Cl)cc21)C(=O)O  6.59%
15. CC1CCN(C(=O)c2cnc3cc(C(=O)N(C)C)n(C)c3c2)CC1  6.14%
16. NC(=O)c1cnc(NC2CCN(c3ccccc3)CC2)c(Cl)c1  6.07%
17. O=C(c1cscn1)N1CC[C@@H]2[C@@H]1CCN2c1ccccn1  5.95%
18. Cn1nnnc1SCCC(=O)NCC(C)(C)c1ccccc1F  5.68%
19. Cc1cc(C(=O)NCC(O)CN2CCCC2=O)ccc1F (stereo not drawn)  5.24%
20. CN(C)c1ncccc1C(=O)N1CCN(C2=NCC(C)(C)S2)CC1  5.03%
21. CN(C)c1cccc(C(=O)Nc2cnn(Cc3ccccn3)c2)c1  4.81%
22. CC(C)c1noc(C2CCCN2S(=O)(=O)N2CCCCCC2)n1 (stereo not drawn)  4.73%
23. CCC[C@@H]1CN(c2cncc(C(=O)N3CCOCC3)n2)C[C@H]1N(C)C  4.63%
24. CCN(Cc1ccccn1)C1CCN(c2ccccc2)C1=O (stereo not drawn)  4.34%
25. CCN(CC)C(=O)CN(C)C(=O)c1cc(-c2cccc(Cl)c2)no1  4.28%
26. O=C(NCCNc1cncc(Br)c1)c1ccc(O)cc1  3.73%
27. CC(O)CN1CCC(CNCc2cn(-c3ccccc3)nn2)CC1 (stereo not drawn)  3.31%
28. Cc1nc(C)n(CC2CCCN2CCOc2ccc(F)cc2)n1 (stereo not drawn)  3.06%
29. O=C(Nc1ccc(F)cc1)C1CCc2ccccc2N1 (stereo not drawn)  2.4%
30. OC(CN1CCN(c2ncccn2)CC1)c1cccc(F)c1 (stereo not drawn)  2.4%
31. Cc1ccoc1C(=O)NC1CCN(C(=O)Nc2ccccn2)CC1  1.97%
32. CC(c1cccc(Cl)c1)N1CCN(S(C)(=O)=O)CC1 (stereo not drawn)  1.81%
33. COc1cncc(N2CCN(Cc3ccncc3Cl)CC2)n1  1.66%
34. CCCN1CCN(C(=O)Nc2ccccc2Cl)[C@H]2CS(=O)(=O)C[C@H]21  1.54%
35. COc1cccc(N2C(=O)CC3(CCCNC3)C2=O)c1 (stereo not drawn)  1.52%
36. COC(=O)CNC(=O)CSCc1nc(O)c2cc(C)sc2n1  1.45%
37. O=C(c1cscn1)N1CCC2(CCCN(CCOc3ccccc3)C2)C1 (stereo not drawn)  1.38%
38. Brc1cnc(NCc2ccccc2N2CCOCC2)nc1  1.3%
39. COCCCNC(=O)Nc1cccc(Cl)c1-n1cccn1  1.13%
40. COCC(=O)N1CCN(S(=O)(=O)c2ccccc2)[C@@H](C(=O)OC)C1  1.03%
41. CN1C(=O)CO[C@H](c2ccc(NC(=O)Cc3cccs3)cc2)[C@H]1CO  0.931%
42. Cc1cccn2c(=O)cc(CN3CCCC3Cn3cncn3)nc12 (stereo not drawn)  0.714%
43. CCN(CC)S(=O)(=O)c1cc(Br)ccc1OC  0.58%
44. CC(C)NS(=O)(=O)c1cc(C(=O)O)cc(-c2ccccc2CO)c1  0.555%
45. CCCc1nc(CN2CCCC2c2cnn(C)c2)cs1 (stereo not drawn)  0.441%
46. COCCO[C@H]1CCN(Cc2cccnc2)[C@H]1Cc1cccnc1  0.0623%
47. CCn1cc(NC(=O)N2CCN(CCSc3ccccc3)CC2)cn1  -0.095%
48. N#Cc1cnc(NCc2ccc(C(=O)NC3CC3)cc2)c(Cl)c1  -0.18%
49. CC1CN(C)CCN1Cc1cccc(C(=O)N(C)C)c1 (stereo not drawn)  -0.192%
50. CN(C)C1CN(C(=O)Nc2cccc(OC(F)F)c2)C1  -0.317%
51. COCCNS(=O)(=O)c1cccc2c1CN(C(=O)c1cnccn1)CC2  -0.432%
52. Cc1nccn1CCN(C)C(=O)c1cn(-c2ccccc2)nn1  -0.651%
53. Cc1cc(CNC(=O)[C@H]2CCCCN2C(=O)OC(C)(C)C)on1  -0.82%
54. O=c1cc(CN(CCO)C2CC2)nc2ccccn12  -1.05%
55. COc1cccc(Cn2ncnc2CCSC)c1  -1.22%
56. CCOc1nnc(CN(Cc2ccccc2)CC(O)c2ccco2)s1 (stereo not drawn)  -1.57%
57. CC(CN1CCOCC1)NC(=O)Nc1cccnc1-n1cccn1 (stereo not drawn)  -1.7%
58. CN(CCSc1nncn1CC(F)(F)F)c1ccccc1  -1.86%
59. N#Cc1ccnc(N2CCN(C3CCOC3=O)CC2)c1 (stereo not drawn)  -1.98%
60. CC(=O)N1CCc2c(nc(-c3cccnc3)nc2N(C)CC(O)CO)C1 (stereo not drawn)  -2.03%
61. Cc1cc(C)c(C(=O)N[C@H](C(N)=O)c2ccccc2)c(=O)[nH]1  -2.06%
62. CCC(NC(=O)c1cnc(-c2cccnc2)nc1)c1ccnn1C (stereo not drawn)  -2.11%
63. O=C(c1c(O)cnc2ccccc12)N1CCN(CC(F)F)CC1  -2.22%
64. Cc1ccc(CN2CC[C@H](c3nnc(-c4ccco4)o3)C2)cc1  -2.25%
65. Cc1cnn(CC2CN(CCS(C)(=O)=O)CCO2)c1 (stereo not drawn)  -2.25%
66. Cc1nc(CSCCC(=O)NCCNC(=O)OC(C)(C)C)cs1  -2.3%
67. Cc1cccc(N2CCN(C(=O)CNCCn3cc(C)cn3)CC2)c1  -2.83%
68. O=C(NCc1cccs1)c1nc2c(o1)CN(CC1CC1)C2  -2.83%
69. Cc1nc2sccn2c1C(=O)N1CCc2c(nc(N)[nH]c2=O)C1  -3.22%
70. CCNC(=O)N1CCC(c2ccccc2)C1 (stereo not drawn)  -3.57%
71. CN1CCN(S(=O)(=O)c2cncc(F)c2)c2ccccc2C1  -3.69%
72. Cc1ccc2oc(C(=O)N3CCCC(n4cccn4)C3)cc2n1 (stereo not drawn)  -3.89%
73. O=C(CN1CCCCC1Cn1cncn1)NCc1ccccn1 (stereo not drawn)  -4.02%
74. CC(C)c1noc(CN2CCN(C(=O)c3cccc(F)c3)CC2)n1  -4.27%
75. O=C(NC1CCc2c(ccc(=O)n2CC2CC2)C1)c1ccsc1 (stereo not drawn)  -4.48%
76. CC(C)[C@H](CO)Nc1nccc(-c2c[nH]nc2-c2ccncc2)n1  -4.66%
77. COc1ccc2nnc(CCCC(=O)NCCc3ccccc3)n2n1  -5.11%
78. CCc1cnc(CN(C(C)=O)C2CCN(CCc3cnn(C)c3)C2)o1 (stereo not drawn)  -5.85%
79. O=C(c1ccsc1)N1C[C@@H]2C[C@@H](c3nnc(C4CC4)o3)O[C@@H]2C1  -6.15%
80. Cc1nn(C)c(Cl)c1C1CCCN1Cc1nnc(C2CC2)o1 (stereo not drawn)  -6.18%
81. CO[C@@H]1CC[C@H]2[C@H]1OCCN2C(=O)C1=CCCC1  -6.34%
82. COCCC(=O)N1CCC(Nc2ncc(Cl)cn2)CC1  -6.74%
83. CCN(CC1CN(Cc2ccccn2)CCO1)c1cccnn1 (stereo not drawn)  -6.95%
84. COc1cccc(CN(C)Cc2ccc(C#N)cc2)c1OC  -8.34%
85. C[S+]([O-])c1nncn1CC(=O)c1ccc(OC(F)F)cc1 (stereo not drawn)  -8.56%
86. CN(C)C(=O)Cc1ccc(NCc2nccn2C)cc1  -8.73%
87. CN1CCC(c2nnc(CN3CCC(O)CC3)n2C)CC1  -8.94%
88. N#Cc1ccc(CN2CCCCC2Cn2cccn2)cc1 (stereo not drawn)  -8.96%
89. CN(CC(C)(C)O)C(=O)Nc1ccc(F)c(-n2cccc2)c1  -9.3%
90. CCOc1ccc(-n2nnc(C(=O)O)c2-c2ccccn2)cc1  -9.31%
91. COCCOc1cccc(C(=O)N2CCCCC2c2nccs2)c1 (stereo not drawn)  -9.5%
92. COc1ncc(C)cc1NC(=O)COc1ccccc1F  -9.52%
93. Cn1cc(CN2CCC(F)(F)C3(CCN(c4cnccn4)C3)C2)cn1 (stereo not drawn)  -9.93%
94. CC(COc1ccc(F)cc1F)NC(=O)NCCN1CCOCC1 (stereo not drawn)  -10.9%
95. Cn1c(C2CC2)nc2c1CCN(CC(=O)Nc1ccncc1)C2  -11.8%
96. Cc1nn(C)c(N(C)C)c1CNCc1cccc(Cn2ccnc2)c1  -12%
97. CC(C)n1ccnc1CN1CCCN(C(=O)CC2CCCO2)CC1 (stereo not drawn)  -12.8%
98. COc1cc(CN(C)C(=O)NCCC2CCCO2)ccc1SC (stereo not drawn)  -13.8%
99. NC(=O)c1cccc(C(=O)N2CCCC(n3ccnc3)C2)c1 (stereo not drawn)  -14%
100. CCN(Cc1ccccc1)C(=O)c1cc(C2CCCN2C)ccn1 (stereo not drawn)  -14.2%
101. CCc1nc(C2CCCN(C(=O)c3ccc(OC)cc3)C2)no1 (stereo not drawn)  -15.6%
102. Cc1ccc(CN2Cc3ccnn3CC(C(=O)NCC3CC3)C2)o1 (stereo not drawn)  -15.9%
103. CNC(=O)[C@@]12CCC3(CCN(S(C)(=O)=O)CC3)[C@@H]1CN(S(C)(=O)=O)C2  -16.1%
104. O=C(NCCc1cccnc1)NC1CCOC2(CCCCC2)C1 (stereo not drawn)  -16.3%
105. CCC(OC)C(=O)N1CCc2nc(NC)nc(C(=O)N3CCCC3)c2C1 (stereo not drawn)  -18.3%
106. CC(O)CN1CCN(C(=O)c2cccc3[nH]ncc23)CC1 (stereo not drawn)  -20.5%
107. Cc1ccc(CNC(=O)Nc2nccs2)cn1  -23.8%
108. Cc1ccc(OCCN(C)C(C)c2cccc(S(N)(=O)=O)c2)cc1 (stereo not drawn)  -29.3%
109. CN(C)C(=O)N1CCCC2(CCN(c3ccsc3)C2=O)C1 (stereo not drawn)  -72.5%
110. O=C(Cc1ccccn1)N1CCC2(CCCN(CC3CCOCC3)C2)C1 (stereo not drawn)  -122%
111. COc1nn(C)c2c1CCCN(S(=O)(=O)c1cccc(F)c1)C2  -129%
112. Cc1cc(CN2CCC(CNC(=O)c3ccc4[nH]cnc4c3)C2)[nH]n1 (stereo not drawn)  -145%
113. Cc1cc(F)ccc1C(=O)N1C[C@@H]2COC[C@]2(COCC2CC2)C1  -146%
